Viability and IC50 data for 18 compounds are collected here from ChEMBL document CHEMBL4130532, “Camellianols A-G, Barrigenol-like Triterpenoids with PTP1B Inhibitory Effects from the Endangered Ornamental Plant Camellia crapnelliana” (J Nat Prod, 2017).

Usually IC50 stands for the concentration at which inhibition is half-maximal.

Data set [1] can be described thus: Cytotoxicity against human L02 cells assessed as cell viability at 10 uM after 24 hrs by MTS assay relative to control. Type of data set: cell-based. As to conditions: read-out: Activity. The procedure, abridged:
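Human […] L02 cells were seeded and cultured overnight, then exposed to the compound at varying concentrations for 24 h. Medium containing the water-soluble tetrazolium MTS reagent was added, and the cells were incubated at 37 °C for 2 h to read out viability.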
In general terms: Tetrazolium dyes change colour on reduction, which living cells bring about.

The target of data set [2] is T1, Tyrosine-protein phosphatase non-receptor type 1 (Homo sapiens, UniProt P18031).
T1 sequence (P18031 whole entry): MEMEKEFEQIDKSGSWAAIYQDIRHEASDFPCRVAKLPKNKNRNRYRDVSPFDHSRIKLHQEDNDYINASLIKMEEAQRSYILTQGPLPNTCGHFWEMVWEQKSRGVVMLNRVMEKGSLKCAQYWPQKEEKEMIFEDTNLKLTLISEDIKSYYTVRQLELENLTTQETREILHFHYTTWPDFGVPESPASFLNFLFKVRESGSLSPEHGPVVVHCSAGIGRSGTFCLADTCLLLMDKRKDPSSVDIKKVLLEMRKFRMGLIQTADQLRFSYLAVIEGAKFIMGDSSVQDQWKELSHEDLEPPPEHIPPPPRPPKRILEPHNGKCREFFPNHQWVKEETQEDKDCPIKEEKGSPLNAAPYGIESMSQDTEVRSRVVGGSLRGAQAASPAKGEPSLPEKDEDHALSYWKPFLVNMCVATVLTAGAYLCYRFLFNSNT
Kind of data set: Inhibition of recombinant human GST-tagged PTP1B catalytic domain expressed in Escherichia coli BL21 using para-nitrophenyl phosphate as substrate.

As to `CC1(C)CC[C@]2(C)CC[C@@]3(C)[C@]4(C)CC[C@H]5C(C)(C)[C@@H](O)CC[C@]5(C)[C@H]4[C@H](O)C(=O)[C@]3(O)[C@@H]2C1`, in data set [1], the viability at 24 h, 10 µM was more than 90%. The concentration for half-maximal inhibition (IC50) in data set [2] is 1.34 µM.

With `C/C=C(/C)C(=O)O[C@H]1CC(C)(C)C[C@H]2C3=CC[C@@H]4[C@@]5(C)CC[C@H](O)C(C)(C)[C@@H]5CC[C@@]4(C)[C@]3(C)[C@@H](O)[C@@H](O)[C@@]12CO`, the viability at 24 h, 10 µM in data set [1] is more than 90%. Moreover, the IC50 in data set [2] was determined as 2.56 µM.

Take `C/C=C(/C)C(=O)O[C@H]1CC(C)(C)C[C@H]2C3=CC[C@@H]4[C@@]5(C)CC[C@H](O)C(C)(C)[C@@H]5CC[C@@]4(C)[C@]3(C)[C@@H](O)[C@@H](OC(C)=O)[C@@]12CO`: in data set [1], the viability at 24 h, 10 µM was more than 90%. In data set [2], the half-inhibitory concentration (IC50) is 4.87 µM.

In the case of `C/C=C(/C)C(=O)OC[C@@]12[C@H](O)[C@H](O)[C@]3(C)C(=CC[C@@H]4[C@@]5(C)CC[C@H](O)C(C)(C)[C@@H]5CC[C@]43C)[C@@H]1CC(C)(C)C[C@@H]2O`, the viability at 24 h, 10 µM in data set [1] is more than 90%. Further, the half-inhibitory concentration (IC50) in data set [2] turned out to be 11.1 µM.

In the case of `CC(=O)O[C@H]1[C@@H](O)[C@@]2(CO)[C@@H](O)CC(C)(C)C[C@H]2C2=CC[C@@H]3[C@@]4(C)CCC(=O)C(C)(C)[C@@H]4CC[C@@]3(C)[C@@]21C`, in data set [1], the viability at 24 h, 10 µM was more than 90%. Besides, in data set [2], the IC50 worked out at 44.4 µM.

`C=C(C)[C@@H]1CC[C@]2(C)CC[C@]3(C)[C@H](CC[C@@H]4[C@@]5(C)CC[C@H](O)C(C)(C)[C@@H]5CC[C@]43C)[C@@H]12` [LUPEOL]: in data set [1], the viability at 24 h, 10 µM is more than 90%. Moreover, the IC50 in data set [2] was 3.68 µM.

`CC1(C)CC[C@]2(C(=O)O)CC[C@]3(C)C(=CC[C@@H]4[C@@]5(C)CC[C@H](O)C(C)(C)[C@@H]5CC[C@]43C)[C@@H]2C1` [OLEANOLIC_ACID]: the viability at 24 h, 10 µM in data set [1] was more than 90%.

`CC(=O)O[C@@H]1C[C@]2(C)C(=CC[C@@H]3[C@@]4(C)CC[C@H](O)C(C)(C)[C@@H]4CC[C@]32C)[C@@H]2CC(C)(C)C[C@H](O)[C@]12CO`: the viability at 24 h, 10 µM in data set [1] is more than 90%. The IC50 in data set [2] was determined as 10.2 µM.

`CC1(C)C[C@H](O)[C@]2(CO)[C@H](O)[C@H](O)[C@]3(C)C(=CC[C@@H]4[C@@]5(C)CCC(=O)C(C)(C)[C@@H]5CC[C@]43C)[C@@H]2C1`: the viability at 24 h, 10 µM in data set [1] was more than 90%. Also, in data set [2], the half-maximal inhibitory concentration (IC50) turned out to be 49.4 µM.

As for `CC1(C)CC[C@]2(CO)[C@H](O)[C@H](O)[C@]3(C)C(=CC[C@@H]4[C@@]5(C)CC[C@H](O)C(C)(C)[C@@H]5CC[C@]43C)[C@@H]2C1`, in data set [1], the viability at 24 h, 10 µM was more than 90%. Also, the IC50 in data set [2] is 14.4 µM.

In the case of `CC1(C)CC[C@]2(C)CC[C@]3(C)C(=CC[C@@H]4[C@@]5(C)CC[C@H](O)C(C)(C)[C@@H]5CC[C@]43C)[C@@H]2C1` [beta-AMYRIN], in data set [1], the viability at 24 h, 10 µM was more than 90%. In data set [2], the IC50 was more than 100 µM.

On to `CC(C)(O)[C@@H]1CC[C@]2(C)CC[C@]3(C)C(CC[C@@H]4[C@@]5(C)CC[C@H](O)C(C)(C)[C@@H]5CC[C@]43C)[C@H]12` (stereo not given in full), for which the viability at 24 h, 10 µM in data set [1] is more than 90%. The IC50 in data set [2] was 12.4 µM.

`C[C@H]1[C@H](C)CC[C@]2(C)CC[C@]3(C)C(=CC[C@@H]4[C@@]5(C)CC[C@H](O)C(C)(C)[C@@H]5CC[C@]43C)[C@H]12`: the viability at 24 h, 10 µM in data set [1] is more than 90%. The IC50 in data set [2] stood at 19.3 µM.

On to `CC1(C)C[C@H](O)[C@]2(CO)[C@H](O)C[C@]3(C)C(=CC[C@@H]4[C@@]5(C)CC[C@H](O)C(C)(C)[C@@H]5CC[C@]43C)[C@@H]2C1`, for which, in data set [1], the viability at 24 h, 10 µM is more than 90%. Also, the half-maximal inhibitory concentration (IC50) in data set [2] turned out to be 8.93 µM.

For `C/C=C(/C)C(=O)O[C@H]1CC(C)(C)C[C@H]2C3=CC[C@@H]4[C@@]5(C)CC[C@H](O)C(C)(C)[C@@H]5CC[C@@]4(C)[C@]3(C)[C@@H](OC(C)=O)[C@@H](O)[C@@]12CO`, the viability at 24 h, 10 µM in data set [1] was more than 90%. For the same compound, in data set [2], the concentration for half-maximal inhibition (IC50) amounted to 7.4 µM.

With `CC1(C)C[C@H](O)[C@]2(CO)[C@H](O)[C@H](O)[C@]3(C)C(=CC[C@@H]4[C@@]5(C)CC[C@H](O)C(C)(C)[C@@H]5CC[C@]43C)[C@@H]2C1`, the viability at 24 h, 10 µM in data set [1] is more than 90%. Further, the IC50 in data set [2] was found to be 16.8 µM.

Consider `CC(=O)O[C@@H]1[C@H](O)[C@]2(C)C(=CC[C@@H]3[C@@]4(C)CCC(=O)C(C)(C)[C@@H]4CC[C@]32C)[C@@H]2CC(C)(C)C[C@H](O)[C@]12CO`, for which the viability at 24 h, 10 µM in data set [1] was more than 90%. Besides, in data set [2], the IC50 was found to be 20 µM.

For the compound `CC(=O)O[C@@H]1[C@H](O)[C@]2(C)C(=CC[C@@H]3[C@@]4(C)CC[C@H](O)C(C)(C)[C@@H]4CC[C@]32C)[C@@H]2CC(C)(C)C[C@H](O)[C@]12CO`, in data set [1], the viability at 24 h, 10 µM was more than 90%. Besides, in data set [2], the IC50 worked out at 47.4 µM.
